Data reported in ChEMBL document CHEMBL5653631, “A Potent and Selective ULK1 Inhibitor Suppresses Autophagy and Sensitizes Cancer Cells to Nutrient Stress” (iScience, 2018).
Values belong to the molecule of their own block, whether it stands above or below them.

How the values were obtained:
[1] = biological target: cAMP-dependent protein kinase catalytic subunit alpha (Homo sapiens) (UniProt P17612); experiment: Inhibition of human recombinant PKACalpha at 500 nM in presence of ATP by radiometric assay relative to control
[2] = biological target: eIF-2-alpha kinase GCN2 (Homo sapiens) (UniProt Q9P2K8); experiment: Inhibition of human recombinant GCN2 at 500 nM in presence of ATP by radiometric assay relative to control
eIF-2-alpha kinase GCN2 (Homo sapiens), sequence (Q9P2K8 whole entry): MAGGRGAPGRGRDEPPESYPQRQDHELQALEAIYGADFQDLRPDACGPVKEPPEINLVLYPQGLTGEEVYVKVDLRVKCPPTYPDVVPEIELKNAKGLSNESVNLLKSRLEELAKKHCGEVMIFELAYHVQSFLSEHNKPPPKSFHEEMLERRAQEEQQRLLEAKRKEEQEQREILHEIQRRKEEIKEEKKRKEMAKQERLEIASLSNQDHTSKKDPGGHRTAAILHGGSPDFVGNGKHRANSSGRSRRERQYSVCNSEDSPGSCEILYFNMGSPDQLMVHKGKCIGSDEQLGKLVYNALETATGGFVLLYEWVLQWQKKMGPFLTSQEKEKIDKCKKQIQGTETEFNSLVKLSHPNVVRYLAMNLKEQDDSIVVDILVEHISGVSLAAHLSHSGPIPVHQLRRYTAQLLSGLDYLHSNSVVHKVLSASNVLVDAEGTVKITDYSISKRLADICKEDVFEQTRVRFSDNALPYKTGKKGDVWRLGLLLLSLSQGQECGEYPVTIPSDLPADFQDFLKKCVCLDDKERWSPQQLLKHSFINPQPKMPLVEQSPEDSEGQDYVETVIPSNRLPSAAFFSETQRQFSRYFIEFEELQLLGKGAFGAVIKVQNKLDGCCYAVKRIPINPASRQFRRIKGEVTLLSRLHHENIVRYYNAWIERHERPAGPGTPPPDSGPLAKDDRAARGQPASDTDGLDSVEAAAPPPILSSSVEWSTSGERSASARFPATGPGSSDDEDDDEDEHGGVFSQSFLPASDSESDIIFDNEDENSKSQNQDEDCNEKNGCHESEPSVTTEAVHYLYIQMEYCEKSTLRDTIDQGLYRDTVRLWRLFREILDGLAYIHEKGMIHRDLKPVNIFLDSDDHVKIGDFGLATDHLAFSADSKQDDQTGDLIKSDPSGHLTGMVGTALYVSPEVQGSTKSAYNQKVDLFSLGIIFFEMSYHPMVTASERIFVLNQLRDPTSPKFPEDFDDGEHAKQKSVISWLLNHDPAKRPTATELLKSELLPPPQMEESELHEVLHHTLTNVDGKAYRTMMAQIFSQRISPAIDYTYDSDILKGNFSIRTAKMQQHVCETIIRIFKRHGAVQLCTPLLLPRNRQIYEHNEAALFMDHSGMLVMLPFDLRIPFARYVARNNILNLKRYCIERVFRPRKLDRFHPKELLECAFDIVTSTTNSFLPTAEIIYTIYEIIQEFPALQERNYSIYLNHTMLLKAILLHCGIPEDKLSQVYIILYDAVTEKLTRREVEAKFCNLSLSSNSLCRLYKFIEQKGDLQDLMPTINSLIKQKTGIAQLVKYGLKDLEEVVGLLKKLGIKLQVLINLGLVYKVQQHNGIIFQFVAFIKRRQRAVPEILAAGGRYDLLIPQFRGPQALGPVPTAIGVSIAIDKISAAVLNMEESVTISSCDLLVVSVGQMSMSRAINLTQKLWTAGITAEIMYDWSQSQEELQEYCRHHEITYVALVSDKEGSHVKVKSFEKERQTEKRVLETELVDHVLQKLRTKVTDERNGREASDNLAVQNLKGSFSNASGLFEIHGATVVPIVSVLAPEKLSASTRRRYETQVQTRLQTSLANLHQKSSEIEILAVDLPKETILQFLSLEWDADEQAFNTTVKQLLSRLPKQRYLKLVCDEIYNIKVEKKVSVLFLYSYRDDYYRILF

[3] = biological target: T1, Cytoplasmic tyrosine-protein kinase BMX (Homo sapiens) (UniProt P51813); experiment: Inhibition of human recombinant BMX at 500 nM related to control ULK1
T1 sequence (whole entry): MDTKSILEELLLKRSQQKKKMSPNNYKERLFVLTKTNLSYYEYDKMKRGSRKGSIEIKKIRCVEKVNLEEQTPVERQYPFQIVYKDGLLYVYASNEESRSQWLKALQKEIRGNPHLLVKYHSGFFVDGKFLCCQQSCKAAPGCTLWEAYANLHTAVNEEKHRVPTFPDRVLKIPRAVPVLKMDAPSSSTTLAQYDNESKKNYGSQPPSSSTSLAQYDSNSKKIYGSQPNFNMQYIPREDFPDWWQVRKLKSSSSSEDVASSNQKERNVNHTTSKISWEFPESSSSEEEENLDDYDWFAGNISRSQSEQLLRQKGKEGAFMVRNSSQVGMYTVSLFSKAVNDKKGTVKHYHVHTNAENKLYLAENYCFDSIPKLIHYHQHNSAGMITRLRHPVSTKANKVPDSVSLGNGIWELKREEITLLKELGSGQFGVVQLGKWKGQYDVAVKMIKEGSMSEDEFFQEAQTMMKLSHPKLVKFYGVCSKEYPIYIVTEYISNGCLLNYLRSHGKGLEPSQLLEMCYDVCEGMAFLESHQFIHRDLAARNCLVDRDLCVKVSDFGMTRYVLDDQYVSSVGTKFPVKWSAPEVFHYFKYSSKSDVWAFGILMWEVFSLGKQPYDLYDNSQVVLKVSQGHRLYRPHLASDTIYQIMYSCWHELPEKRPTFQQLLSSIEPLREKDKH

[4] = biological target: T2, Ephrin type-B receptor 2 (Homo sapiens) (UniProt P29323); experiment: Inhibition of human recombinant EphB2 at 500 nM related to control ULK1
T2 sequence (whole entry): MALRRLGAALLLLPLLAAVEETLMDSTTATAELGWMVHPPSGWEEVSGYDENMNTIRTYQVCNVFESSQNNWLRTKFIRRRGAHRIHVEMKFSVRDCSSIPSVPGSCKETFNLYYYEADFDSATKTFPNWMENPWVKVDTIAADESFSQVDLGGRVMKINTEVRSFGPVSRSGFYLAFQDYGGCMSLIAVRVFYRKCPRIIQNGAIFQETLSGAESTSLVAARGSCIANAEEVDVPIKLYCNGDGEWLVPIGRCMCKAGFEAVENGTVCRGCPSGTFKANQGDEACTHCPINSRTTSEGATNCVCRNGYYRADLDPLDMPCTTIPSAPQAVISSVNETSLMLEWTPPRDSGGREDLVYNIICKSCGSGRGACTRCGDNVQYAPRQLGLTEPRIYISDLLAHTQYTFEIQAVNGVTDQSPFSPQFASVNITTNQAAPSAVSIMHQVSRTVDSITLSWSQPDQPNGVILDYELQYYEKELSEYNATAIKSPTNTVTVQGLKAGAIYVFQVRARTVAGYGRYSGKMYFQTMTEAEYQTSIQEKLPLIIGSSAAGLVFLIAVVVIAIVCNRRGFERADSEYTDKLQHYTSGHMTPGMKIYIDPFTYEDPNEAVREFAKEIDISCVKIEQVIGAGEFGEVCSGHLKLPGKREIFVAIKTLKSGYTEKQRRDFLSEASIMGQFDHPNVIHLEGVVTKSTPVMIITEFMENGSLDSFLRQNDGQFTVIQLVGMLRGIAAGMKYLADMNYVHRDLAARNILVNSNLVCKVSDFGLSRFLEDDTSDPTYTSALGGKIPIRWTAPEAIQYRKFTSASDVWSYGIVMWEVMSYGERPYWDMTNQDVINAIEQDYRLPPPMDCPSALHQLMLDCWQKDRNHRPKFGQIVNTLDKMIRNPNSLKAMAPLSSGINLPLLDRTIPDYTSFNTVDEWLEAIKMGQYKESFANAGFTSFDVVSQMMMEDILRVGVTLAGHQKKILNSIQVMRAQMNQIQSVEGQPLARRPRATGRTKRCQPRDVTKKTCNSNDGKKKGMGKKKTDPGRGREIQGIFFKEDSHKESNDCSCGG

[5] = biological target: Mitogen-activated protein kinase kinase kinase 20 (Homo sapiens) (UniProt Q9NYL2); experiment: Inhibition of human recombinant ZAK at 40 nM related to control ULK1
[6] = biological target: Activated CDC42 kinase 1 (Homo sapiens) (UniProt Q07912); experiment: Inhibition of human recombinant ACK at 40 nM in presence of ATP by radiometric assay relative to control
Outline: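 Panel of 327 recombinant human kinases in radiometric activity assays, each screened in duplicate at a single inhibitor concentration; percent activity remaining relative to vehicle control, percent inhibition taken as 100 minus activity remaining.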

[7] = biological target: Serine/threonine-protein kinase/endoribonuclease IRE1 (Homo sapiens) (UniProt O75460); experiment: Inhibition of human recombinant IRE1 at 15 nM related to control ULK1
[8] = biological target: Mitogen-activated protein kinase kinase kinase 9 (Homo sapiens) (UniProt P80192); experiment: Inhibition of human recombinant MLK1 at 15 nM related to control ULK1
Mitogen-activated protein kinase kinase kinase 9 (Homo sapiens), sequence (P80192 whole entry, looked up): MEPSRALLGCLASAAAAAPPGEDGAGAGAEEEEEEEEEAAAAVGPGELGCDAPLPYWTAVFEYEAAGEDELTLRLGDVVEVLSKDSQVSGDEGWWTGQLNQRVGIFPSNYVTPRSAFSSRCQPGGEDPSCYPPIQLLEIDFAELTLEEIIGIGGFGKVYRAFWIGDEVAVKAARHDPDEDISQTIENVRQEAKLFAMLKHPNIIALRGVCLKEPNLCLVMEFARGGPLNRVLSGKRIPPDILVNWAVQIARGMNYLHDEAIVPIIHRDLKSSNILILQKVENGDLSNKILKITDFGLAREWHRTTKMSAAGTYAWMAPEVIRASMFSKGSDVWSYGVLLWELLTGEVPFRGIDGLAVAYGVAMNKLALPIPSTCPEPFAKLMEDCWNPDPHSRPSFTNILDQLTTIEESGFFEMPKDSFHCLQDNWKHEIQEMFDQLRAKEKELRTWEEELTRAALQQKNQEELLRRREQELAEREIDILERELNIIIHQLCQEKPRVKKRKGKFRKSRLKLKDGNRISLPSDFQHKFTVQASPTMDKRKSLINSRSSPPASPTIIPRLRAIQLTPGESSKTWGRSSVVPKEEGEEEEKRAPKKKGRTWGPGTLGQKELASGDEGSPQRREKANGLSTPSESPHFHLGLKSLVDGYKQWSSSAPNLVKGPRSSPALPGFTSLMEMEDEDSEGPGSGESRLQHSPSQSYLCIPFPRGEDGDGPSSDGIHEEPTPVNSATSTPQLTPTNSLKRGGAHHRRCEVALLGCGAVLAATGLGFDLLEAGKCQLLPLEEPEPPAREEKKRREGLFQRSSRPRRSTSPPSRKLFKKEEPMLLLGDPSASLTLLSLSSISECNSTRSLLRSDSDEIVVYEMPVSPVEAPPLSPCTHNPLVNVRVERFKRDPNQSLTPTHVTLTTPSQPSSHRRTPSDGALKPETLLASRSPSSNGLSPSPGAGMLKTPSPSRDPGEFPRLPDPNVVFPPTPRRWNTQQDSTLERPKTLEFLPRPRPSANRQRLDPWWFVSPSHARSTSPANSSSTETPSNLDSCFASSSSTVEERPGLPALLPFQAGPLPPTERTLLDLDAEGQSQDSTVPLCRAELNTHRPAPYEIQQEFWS

[9] = biological target: Tyrosine-protein kinase Yes (Homo sapiens) (UniProt P07947); experiment: Inhibition of human recombinant YES at 15 nM in presence of ATP by radiometric assay relative to control
Tyrosine-protein kinase Yes (Homo sapiens), sequence (P07947 2-543 limits assumed): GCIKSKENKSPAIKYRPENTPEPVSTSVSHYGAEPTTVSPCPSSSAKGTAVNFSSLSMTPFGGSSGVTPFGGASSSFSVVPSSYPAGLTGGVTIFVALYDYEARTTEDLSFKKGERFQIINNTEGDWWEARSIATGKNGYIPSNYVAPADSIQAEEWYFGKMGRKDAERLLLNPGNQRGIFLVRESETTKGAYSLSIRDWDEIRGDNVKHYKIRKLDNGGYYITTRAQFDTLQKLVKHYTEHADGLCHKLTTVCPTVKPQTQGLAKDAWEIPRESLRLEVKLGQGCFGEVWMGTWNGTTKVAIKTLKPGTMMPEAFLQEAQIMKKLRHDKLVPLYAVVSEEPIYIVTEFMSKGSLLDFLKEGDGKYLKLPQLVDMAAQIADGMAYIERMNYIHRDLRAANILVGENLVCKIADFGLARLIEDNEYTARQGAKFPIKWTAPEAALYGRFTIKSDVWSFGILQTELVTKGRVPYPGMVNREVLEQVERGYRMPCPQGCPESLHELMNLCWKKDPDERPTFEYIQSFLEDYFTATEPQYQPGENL

[10] = biological target: Hepatocyte growth factor receptor (Homo sapiens) (UniProt P08581); experiment: Inhibition of human recombinant MET at 15 nM related to control ULK1
Hepatocyte growth factor receptor (Homo sapiens), sequence (P08581 whole entry, looked up): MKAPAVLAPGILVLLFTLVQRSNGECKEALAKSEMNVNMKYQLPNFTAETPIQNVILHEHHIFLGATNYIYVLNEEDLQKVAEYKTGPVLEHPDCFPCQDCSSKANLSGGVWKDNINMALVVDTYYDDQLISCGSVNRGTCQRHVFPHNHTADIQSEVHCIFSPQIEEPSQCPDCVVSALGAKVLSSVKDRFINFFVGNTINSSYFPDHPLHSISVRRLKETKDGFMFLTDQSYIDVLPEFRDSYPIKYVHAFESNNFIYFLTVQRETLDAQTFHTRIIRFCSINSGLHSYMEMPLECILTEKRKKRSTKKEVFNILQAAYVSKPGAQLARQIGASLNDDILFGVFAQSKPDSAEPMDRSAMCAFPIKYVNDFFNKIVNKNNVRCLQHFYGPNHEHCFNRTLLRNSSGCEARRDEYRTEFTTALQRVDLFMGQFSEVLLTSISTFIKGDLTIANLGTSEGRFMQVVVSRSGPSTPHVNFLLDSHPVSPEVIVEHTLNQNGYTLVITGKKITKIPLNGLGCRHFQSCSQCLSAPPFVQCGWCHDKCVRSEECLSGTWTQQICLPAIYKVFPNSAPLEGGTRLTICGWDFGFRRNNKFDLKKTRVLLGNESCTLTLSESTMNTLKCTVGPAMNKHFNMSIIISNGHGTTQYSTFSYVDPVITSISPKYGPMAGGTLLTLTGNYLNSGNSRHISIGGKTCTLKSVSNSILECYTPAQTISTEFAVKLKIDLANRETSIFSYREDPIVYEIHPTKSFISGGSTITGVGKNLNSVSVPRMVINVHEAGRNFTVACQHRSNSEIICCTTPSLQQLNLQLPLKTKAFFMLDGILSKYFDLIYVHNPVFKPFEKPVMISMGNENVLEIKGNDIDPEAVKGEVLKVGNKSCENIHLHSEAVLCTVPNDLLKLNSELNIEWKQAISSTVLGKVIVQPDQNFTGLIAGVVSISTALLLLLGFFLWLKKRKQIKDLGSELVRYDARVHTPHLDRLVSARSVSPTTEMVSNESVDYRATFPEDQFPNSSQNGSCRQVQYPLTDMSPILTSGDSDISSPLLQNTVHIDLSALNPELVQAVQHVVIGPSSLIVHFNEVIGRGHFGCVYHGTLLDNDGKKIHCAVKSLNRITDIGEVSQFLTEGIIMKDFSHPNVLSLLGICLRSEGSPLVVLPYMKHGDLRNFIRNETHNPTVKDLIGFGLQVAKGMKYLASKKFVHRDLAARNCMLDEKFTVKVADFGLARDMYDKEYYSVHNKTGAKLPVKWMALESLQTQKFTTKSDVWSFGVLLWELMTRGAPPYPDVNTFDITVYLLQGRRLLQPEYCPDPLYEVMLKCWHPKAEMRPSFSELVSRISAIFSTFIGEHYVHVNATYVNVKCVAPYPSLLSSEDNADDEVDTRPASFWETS

- inhibition [1]: 0%
- inhibition [2]: 2%
- fold change (FC) [3]: 0.22
- fold change (FC) [4]: 0.2
Compound: CNC(=O)c1ccccc1Oc1nc(Nc2cc(OC)c(OC)c(OC)c2)ncc1Br

- fold change (FC) [5]: 0
- inhibition [6]: 17%
Compound: O=C(N[C@@H](C1CC1)C(F)(F)F)c1cc(-c2cnn3cc(-c4ccc(F)cc4)cnc23)cs1

- fold change (FC) [7]: 0
- fold change (FC) [8]: 0
- inhibition [9]: 76%
- fold change (FC) [10]: 0
Compound: CC(C)[C@H](NC(=O)c1cc(-c2cnn3cc(-c4ccc(OCCN5CCCCC5)cc4)cnc23)cs1)C(F)(F)F
